Reference: ChEMBL document CHEMBL1129264, “Mercaptoacyl dipeptides as orally active dual inhibitors of angiotensin-converting enzyme and neutral endopeptidase” (1996)

Key:
Format in all cases: organism-based
[1] = biological target: T1, Angiotensin-converting enzyme (Rattus norvegicus) (UniProt P47820); assay: Compound was tested for plasma inhibition of Angiotensin I converting enzyme activity in the conscious rat. Expressed as Inhibition of AI pressor response at 4 hr at a dose of 12.8 mg/kg po; parameters: dose 12.8 mg/kg
T1 sequence (whole entry): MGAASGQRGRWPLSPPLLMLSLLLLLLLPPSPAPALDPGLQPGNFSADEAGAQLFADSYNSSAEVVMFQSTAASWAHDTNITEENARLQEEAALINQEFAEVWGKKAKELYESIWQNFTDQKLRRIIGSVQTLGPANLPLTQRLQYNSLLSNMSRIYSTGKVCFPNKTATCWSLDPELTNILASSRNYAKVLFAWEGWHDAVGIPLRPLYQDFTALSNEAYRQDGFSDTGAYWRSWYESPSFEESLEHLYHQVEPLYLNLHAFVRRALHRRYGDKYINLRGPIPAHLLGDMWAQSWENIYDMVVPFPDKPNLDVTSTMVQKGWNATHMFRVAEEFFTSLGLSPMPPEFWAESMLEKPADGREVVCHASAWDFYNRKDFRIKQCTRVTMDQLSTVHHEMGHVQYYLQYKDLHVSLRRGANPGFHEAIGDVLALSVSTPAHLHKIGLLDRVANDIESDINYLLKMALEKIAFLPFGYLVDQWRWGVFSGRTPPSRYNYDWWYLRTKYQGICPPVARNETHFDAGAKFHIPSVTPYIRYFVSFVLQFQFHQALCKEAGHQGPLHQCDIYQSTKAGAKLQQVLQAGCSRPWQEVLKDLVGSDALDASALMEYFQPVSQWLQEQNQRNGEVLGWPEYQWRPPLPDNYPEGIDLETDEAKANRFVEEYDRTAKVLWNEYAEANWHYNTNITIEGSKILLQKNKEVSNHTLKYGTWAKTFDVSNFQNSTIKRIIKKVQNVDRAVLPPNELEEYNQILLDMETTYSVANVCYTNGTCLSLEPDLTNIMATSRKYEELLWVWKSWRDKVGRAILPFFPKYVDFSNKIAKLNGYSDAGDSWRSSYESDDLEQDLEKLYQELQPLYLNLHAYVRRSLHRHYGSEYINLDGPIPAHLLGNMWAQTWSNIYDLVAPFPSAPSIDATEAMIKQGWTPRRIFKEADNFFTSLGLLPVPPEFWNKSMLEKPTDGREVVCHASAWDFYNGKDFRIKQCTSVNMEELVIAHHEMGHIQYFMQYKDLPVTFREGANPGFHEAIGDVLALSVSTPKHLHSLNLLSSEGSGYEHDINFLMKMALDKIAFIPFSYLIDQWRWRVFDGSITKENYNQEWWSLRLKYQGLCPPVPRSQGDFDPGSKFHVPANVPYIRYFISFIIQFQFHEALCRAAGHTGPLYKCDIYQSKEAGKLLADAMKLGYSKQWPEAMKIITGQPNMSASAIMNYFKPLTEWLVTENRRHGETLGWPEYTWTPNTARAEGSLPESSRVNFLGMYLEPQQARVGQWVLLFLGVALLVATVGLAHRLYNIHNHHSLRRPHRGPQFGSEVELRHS
Procedure, shortened: (§1)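 Male conscious normotensive Sprague-Dawley rats (275-390 g), given femoral arterial and venous catheters under methohexital sodium (75 mg/kg ip) anesthesia. Next day, pressor responses to three angiotensin-I challenges (300 ng/kg iv) recorded by direct arterial pressure. Compound then dosed orally, and AI challenge repeated at set times. Each post-dose response compared with the mean of the three baseline responses, giving % inhibition.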

[2] = biological target: T1, Angiotensin-converting enzyme (Rattus norvegicus); assay: Compound was tested for plasma inhibition of Angiotensin I converting enzyme activity in the conscious rat. Expressed as Inhibition of AI pressor response at 6 hr at a dose of 12.8 mg/kg po; parameters: dose 12.8 mg/kg
Procedure, shortened: (§2)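 Male conscious normotensive Sprague-Dawley rats (275-390 g), prepared under methohexital sodium (75 mg/kg ip) with femoral arterial and venous catheters. The next day, pressor responses to three angiotensin-I challenges (300 ng/kg iv) were recorded. Compound was then given orally and angiotensin-I challenges were repeated at set times. Percent inhibition is relative to the mean of the three baseline responses.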

[3] = biological target: T1, Angiotensin-converting enzyme (Rattus norvegicus); assay: Compound was tested for plasma inhibition of Angiotensin I converting enzyme activity in the conscious rat. Expressed as Inhibition of AI pressor response at 1 hr at a dose of 12.8 mg/kg po; parameters: dose 12.8 mg/kg; procedure, shortened: as §1
[4] = biological target: T1, Angiotensin-converting enzyme (Rattus norvegicus); assay: Compound was tested for plasma inhibition of Angiotensin I converting enzyme activity in the conscious rat. Expressed as Inhibition of AI pressor response at 2 hr at a dose of 12.8 mg/kg po; parameters: dose 12.8 mg/kg; procedure, shortened: as §1
[5] = biological target: T1, Angiotensin-converting enzyme (Rattus norvegicus); assay: Compound was tested for plasma inhibition of Angiotensin I converting enzyme activity in the conscious rat. Expressed as Inhibition of AI pressor response at 1 hr at a dose of 13.1 mg/kg po; parameters: dose 13.1 mg/kg; procedure, shortened: as §1
[6] = biological target: T1, Angiotensin-converting enzyme (Rattus norvegicus); assay: Compound was tested for plasma inhibition of Angiotensin I converting enzyme activity in the conscious rat. Expressed as Inhibition of AI pressor response at 2 hr at a dose of 13.1 mg/kg po; parameters: dose 13.1 mg/kg; procedure, shortened: as §1
[7] = biological target: T1, Angiotensin-converting enzyme (Rattus norvegicus); assay: Compound was tested for plasma inhibition of Angiotensin I converting enzyme activity in the conscious rat. Expressed as Inhibition of AI pressor response at 6 hr at a dose of 13.1 mg/kg po; parameters: dose 13.1 mg/kg; procedure, shortened: as §2
[8] = biological target: T1, Angiotensin-converting enzyme (Rattus norvegicus); assay: Compound was tested for plasma inhibition of Angiotensin I converting enzyme activity in the conscious rat. Expressed as Inhibition of AI pressor response at 4 hr at a dose of 13.1 mg/kg po; parameters: dose 13.1 mg/kg; procedure, shortened: as §2
[9] = biological target: T1, Angiotensin-converting enzyme (Rattus norvegicus); assay: Compound was tested for plasma inhibition of Angiotensin I converting enzyme activity in the conscious rat. Expressed as Inhibition of AI pressor response at 4 hr at a dose of 10 mg/kg po; parameters: dose 10 mg/kg; procedure, shortened: as §1
[10] = biological target: T1, Angiotensin-converting enzyme (Rattus norvegicus); assay: Compound was tested for plasma inhibition of Angiotensin I converting enzyme activity in the conscious rat. Expressed as Inhibition of AI pressor response at 6 hr at a dose of 10 mg/kg po; parameters: dose 10 mg/kg; procedure, shortened: as §2
[11] = biological target: T1, Angiotensin-converting enzyme (Rattus norvegicus); assay: Compound was tested for plasma inhibition of Angiotensin I converting enzyme activity in the conscious rat. Expressed as Inhibition of AI pressor response at 1 hr at a dose of 10 mg/kg po; parameters: dose 10 mg/kg; procedure, shortened: as §1
[12] = biological target: T1, Angiotensin-converting enzyme (Rattus norvegicus); assay: Compound was tested for plasma inhibition of Angiotensin I converting enzyme activity in the conscious rat. Expressed as Inhibition of AI pressor response at 2 hr at a dose of 10 mg/kg po; parameters: dose 10 mg/kg; procedure, shortened: as §1
[13] = biological target: T1, Angiotensin-converting enzyme (Rattus norvegicus); assay: Compound was tested for plasma inhibition of Angiotensin I converting enzyme activity in the conscious rat. Expressed as Inhibition of AI pressor response at 6 hr at a dose of 14.3 mg/kg po; parameters: dose 14.3 mg/kg; procedure, shortened: as §2
[14] = biological target: T1, Angiotensin-converting enzyme (Rattus norvegicus); assay: Compound was tested for plasma inhibition of Angiotensin I converting enzyme activity in the conscious rat. Expressed as Inhibition of AI pressor response at 4 hr at a dose of 14.3 mg/kg po; parameters: dose 14.3 mg/kg; procedure, shortened: as §2
[15] = biological target: T1, Angiotensin-converting enzyme (Rattus norvegicus); assay: Compound was tested for plasma inhibition of Angiotensin I converting enzyme activity in the conscious rat. Expressed as Inhibition of AI pressor response at 2 hr at a dose of 14.3 mg/kg po; parameters: dose 14.3 mg/kg; procedure, shortened: as §1
[16] = biological target: T1, Angiotensin-converting enzyme (Rattus norvegicus); assay: Compound was tested for plasma inhibition of Angiotensin I converting enzyme activity in the conscious rat. Expressed as Inhibition of AI pressor response at 1 hr at a dose of 14.3 mg/kg po; parameters: dose 14.3 mg/kg; procedure, shortened: as §1

In the case of CCOC(=O)[C@H](Cc1ccc(O)cc1)NC(=O)C1(NC(=O)[C@H](SC(=O)C(C)(C)C)C(C)C)CCCC1, the inhibition [1] is reported as 14%, the inhibition [2] is reported as 19% and the inhibition [3] is reported as 8%. For the same compound, the inhibition [4] was 17%.

CCCCOC(=O)[C@H](Cc1ccc(O)cc1)NC(=O)C1(NC(=O)[C@H](SC(=O)COC)C(C)C)CCCC1 was tested, and the inhibition [5] was 76%, the inhibition [6] was 75% and the inhibition [7] was 54%. The inhibition [8] was 58%.

With CCCCOC(=O)[C@H](Cc1ccc(OC)cc1)NC(=O)C1(NC(=O)[C@H](SC(C)=O)C(C)C)CCCC1 the inhibition [9] was 65%, the inhibition [2] was 58% and the inhibition [3] was 75%. The inhibition [4] was 70%.

Compound CCCCOC(=O)[C@H](Cc1ccc(O)cc1)NC(=O)C1(NC(=O)[C@H](SC(=O)CCC)C(C)C)CCCC1 has an inhibition [5] of 82%, an inhibition [6] of 85% and an inhibition [7] of 69%. It also gave an inhibition [8] of 76%.

COC(=O)[C@H](Cc1ccc(O)cc1)NC(=O)C1(NC(=O)[C@H](SC(C)=O)C(C)C)CCCC1 gave an inhibition [10] of 14%, an inhibition [9] of 25% and an inhibition [11] of 76%. It also gave an inhibition [12] of 72%.

CCCCCCOC(=O)[C@H](Cc1ccc(O)cc1)NC(=O)C1(NC(=O)[C@H](SC(C)=O)C(C)C)CCCC1 gave an inhibition [5] of 64%, an inhibition [6] of 78% and an inhibition [7] of 16%. The inhibition [8] was 61%.

With CCOC(=O)[C@H](Cc1ccc(OC(=O)c2ccccc2)cc1)NC(=O)C1(NC(=O)[C@H](SC(C)=O)C(C)C)CCCC1 the inhibition [13] was 10%, the inhibition [14] was 36% and the inhibition [15] was 30%. The inhibition [16] was 45%.

CCCCOC(=O)[C@H](Cc1ccc(O)cc1)NC(=O)C1(NC(=O)[C@H](SC(=O)C(C)C)C(C)C)CCCC1 gave an inhibition [5] of 27%, an inhibition [6] of 16% and an inhibition [8] of 25%.
